Measured values as given in ChEMBL document CHEMBL1629456, “ApoA-I mimetic peptides promote pre-β HDL formation in vivo causing remodeling of HDL and triglyceride accumulation at higher dose” (Bioorg Med Chem, 2010).
pEC50, pIC50: −log10 of the molar value. One block for each compound: values may come before it. Activity calls are given as the source filed them. The calls are words filed in the database; no cut-off is given here. Where a SMILES comes first, the peptide text is derived from it. [ ]: non-standard residue; d: D form. Ala(5-hexenyl) = C=CCCCCC[C@H](N)C(=O)O; dNle(6-vinyl) = C=CCCCC[C@@H](N)C(=O)O

Legend:
Plasma [1] = test: Induction of pre-beta HDL formation in human plasma after 2 hrs by ELISA; type: functional, cell-free
Method in brief: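 Increasing peptide concentrations were incubated with normal human plasma at 37 °C for 2 h. Pre-β HDL was quantified by a commercial human pre-β HDL ELISA.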

Mus musculus [2] = test: Effect on triglyceride level in C57/BL6 mouse at 20 mg/kg, sc after 1 hr; type: functional, organism-based; set-up: dose 20 mg/kg; conditions: C57Bl/6
Method in brief: (§1)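 Male C57Bl/6 mice (≥12 weeks, chow-fed) given peptide subcutaneously in 50 mM mannitol/PBS vehicle. Serum was collected by cardiac puncture at 1 or 3 h, clotted 1 h at room temperature and spun at 10,000g. Serum triglyceride was measured by enzymatic colorimetric assay, with 3–5 animals per dose and time point.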

Mus musculus [3] = test: Effect on triglyceride level in C57/BL6 mouse at 20 mg/kg, sc after 3 hrs; type: functional, organism-based; set-up: dose 20 mg/kg; conditions: C57Bl/6; method in brief: as §1
Mus musculus [4] = test: Effect on triglyceride level in C57/BL6 mouse at 60 mg/kg, sc after 1 hr; type: functional, organism-based; set-up: dose 60 mg/kg; conditions: C57Bl/6; method in brief: as §1
[5] = molecular target: Lipoprotein lipase (Bos taurus) (UniProt P11151); test: Inhibition of Lipoprotein lipase in vitro
Mus musculus [6] = species: Mus musculus; test: Induction of pre-beta HDL formation in C57/BL6 mouse plasma at 0.25 mg/ml after 2 hrs by FPLC; type: functional; conditions: C57Bl/6
Method in brief: (§2)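 Peptide was added to C57Bl/6 mouse plasma (final 0.25 mg/ml) or human plasma (final 0.5 mg/ml) and incubated at 37 °C. Lipoproteins were fractionated by Superose 6 FPLC in PBS pH 7.4 with 1 mM EDTA. Cholesterol was measured by enzymatic colorimetry and peptide by LC–MS against an internal standard.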

Plasma [7] = test: Induction of pre-beta HDL formation in human plasma at 0.5 mg/ml after 2 hrs by FPLC; type: functional, cell-free; method in brief: as §2
Plasma [8] = test: Induction of pre-beta HDL formation in mouse plasma after 2 hrs by ELISA; type: functional, cell-free
Mus musculus [9] = test: Induction of pre-beta HDL formation in apoe deficient mouse assessed as increase in circulating pre-beta HDL at 60 mg/kg, sc after 2 hrs by FPLC; type: functional, organism-based; set-up: dose 60 mg/kg; conditions: TDE = time-dependent effect
[10] = molecular target: Phospholipid-transporting ATPase ABCA1 (Mus musculus) (UniProt P41233); test: Induction of ABCA1-mediated [3H]cholesterol efflux in mouse J774 macrophages; conditions: TDE = time-dependent effect
Phospholipid-transporting ATPase ABCA1 (Mus musculus), sequence (P41233 whole entry): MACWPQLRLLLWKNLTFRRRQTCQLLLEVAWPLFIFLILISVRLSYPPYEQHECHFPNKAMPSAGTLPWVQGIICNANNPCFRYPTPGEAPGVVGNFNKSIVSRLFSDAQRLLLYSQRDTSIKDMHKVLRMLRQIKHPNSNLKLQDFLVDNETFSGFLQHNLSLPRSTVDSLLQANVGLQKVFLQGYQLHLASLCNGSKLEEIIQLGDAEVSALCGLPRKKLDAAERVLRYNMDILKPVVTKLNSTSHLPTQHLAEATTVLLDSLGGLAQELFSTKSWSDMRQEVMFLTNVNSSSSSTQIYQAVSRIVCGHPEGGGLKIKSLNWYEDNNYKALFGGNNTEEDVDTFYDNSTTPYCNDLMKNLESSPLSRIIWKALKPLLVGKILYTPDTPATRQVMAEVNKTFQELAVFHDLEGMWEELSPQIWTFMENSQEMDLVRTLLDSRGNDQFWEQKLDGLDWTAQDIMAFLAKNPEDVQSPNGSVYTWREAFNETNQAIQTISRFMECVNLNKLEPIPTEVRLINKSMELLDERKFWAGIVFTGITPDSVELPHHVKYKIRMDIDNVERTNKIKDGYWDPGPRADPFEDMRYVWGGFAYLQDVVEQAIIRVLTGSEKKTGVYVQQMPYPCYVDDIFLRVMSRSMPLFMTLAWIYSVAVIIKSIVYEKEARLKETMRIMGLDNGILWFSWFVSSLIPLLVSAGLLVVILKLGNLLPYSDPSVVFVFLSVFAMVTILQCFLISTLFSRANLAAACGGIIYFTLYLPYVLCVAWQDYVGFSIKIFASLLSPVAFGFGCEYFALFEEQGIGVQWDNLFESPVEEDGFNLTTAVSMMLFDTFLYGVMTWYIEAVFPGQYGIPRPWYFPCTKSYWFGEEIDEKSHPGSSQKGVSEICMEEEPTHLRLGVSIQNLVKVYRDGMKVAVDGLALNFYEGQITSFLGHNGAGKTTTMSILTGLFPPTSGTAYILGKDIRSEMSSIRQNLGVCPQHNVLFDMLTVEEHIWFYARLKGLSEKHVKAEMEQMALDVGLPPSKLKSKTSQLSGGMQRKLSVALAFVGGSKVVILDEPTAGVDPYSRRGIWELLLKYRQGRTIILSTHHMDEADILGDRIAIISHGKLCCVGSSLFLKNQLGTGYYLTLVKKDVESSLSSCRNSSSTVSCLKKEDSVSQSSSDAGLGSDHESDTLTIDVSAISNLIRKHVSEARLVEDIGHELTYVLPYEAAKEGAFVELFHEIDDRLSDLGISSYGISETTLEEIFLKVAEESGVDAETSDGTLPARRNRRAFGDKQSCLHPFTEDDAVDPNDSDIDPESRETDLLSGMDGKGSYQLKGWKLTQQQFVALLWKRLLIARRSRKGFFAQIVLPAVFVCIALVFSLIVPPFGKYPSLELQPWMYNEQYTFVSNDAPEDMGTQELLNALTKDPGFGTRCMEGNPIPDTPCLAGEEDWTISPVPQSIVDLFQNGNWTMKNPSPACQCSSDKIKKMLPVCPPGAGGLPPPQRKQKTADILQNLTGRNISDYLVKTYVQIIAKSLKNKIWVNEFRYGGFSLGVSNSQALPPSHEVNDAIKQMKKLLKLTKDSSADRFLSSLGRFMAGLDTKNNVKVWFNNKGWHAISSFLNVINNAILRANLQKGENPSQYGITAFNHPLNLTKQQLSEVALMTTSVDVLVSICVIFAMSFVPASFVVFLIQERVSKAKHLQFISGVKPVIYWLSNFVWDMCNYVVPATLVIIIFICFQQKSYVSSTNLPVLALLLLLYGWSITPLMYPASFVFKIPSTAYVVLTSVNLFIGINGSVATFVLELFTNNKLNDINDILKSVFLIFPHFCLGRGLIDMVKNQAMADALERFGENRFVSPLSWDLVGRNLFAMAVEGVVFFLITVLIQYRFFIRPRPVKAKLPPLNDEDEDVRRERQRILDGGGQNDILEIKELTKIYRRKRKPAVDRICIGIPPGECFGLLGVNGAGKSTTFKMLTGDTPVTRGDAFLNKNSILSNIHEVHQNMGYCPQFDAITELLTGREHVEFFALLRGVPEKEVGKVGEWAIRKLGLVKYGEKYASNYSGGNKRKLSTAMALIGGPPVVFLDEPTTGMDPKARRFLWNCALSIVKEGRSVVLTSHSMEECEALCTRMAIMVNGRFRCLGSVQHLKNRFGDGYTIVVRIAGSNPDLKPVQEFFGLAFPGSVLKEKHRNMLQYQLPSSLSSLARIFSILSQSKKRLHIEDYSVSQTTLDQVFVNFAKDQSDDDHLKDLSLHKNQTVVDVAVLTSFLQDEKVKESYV
Method in brief: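 Ex vivo serum efflux. J774 macrophages were labeled with [3H]cholesterol for 24 h, then equilibrated 18 h in 0.2% BSA, with or without cpt-cAMP. Cells were incubated 4 h at 37 °C with 2% serum from peptide-dosed apoe-/- mice (60 mg/kg sc). Fractional efflux was media [3H] over total at time zero; ABCA1-dependent efflux = cAMP-treated minus untreated.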

[11] = Plasma concentration in C57/BL6 mouse at 60 mg/kg, sc after 3 hrs; type: ADME, organism-based, C57Bl/6; set-up: dose 60 mg/kg, route subcutaneous
Method in brief: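 Male C57Bl/6 mice were dosed subcutaneously with peptide in 50 mM mannitol/PBS. Serum was taken by cardiac puncture, and peptide was measured by LC–MS/MS after acetonitrile protein precipitation.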

Mus musculus [12] = test: Induction of hypertriglyceridemia in C57/BL6 mouse at 30 mg/kg, sc by FPLC; type: functional, organism-based; set-up: dose 30 mg/kg; conditions: C57Bl/6
Method in brief: (§3)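 Male C57Bl/6 mice (≥12 weeks, chow-fed) dosed subcutaneously with peptide in vehicle (50 mM mannitol in PBS); serum collected by cardiac puncture at time points post-dose. Serum was pooled (three animals per pool), given protease and lipase inhibitors, filtered, and fractionated by Superose 6 FPLC in PBS pH 7.4 with 1 mM EDTA at 0.2 ml/min. Cholesterol and triglyceride in fractions were measured by enzymatic colorimetry.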

Mus musculus [13] = test: Induction of hypertriglyceridemia in C57/BL6 mouse at 100 mg/kg, sc by FPLC; type: functional, organism-based; set-up: dose 100 mg/kg; conditions: C57Bl/6; method in brief: as §3
Mus musculus [14] = test: Increase in VLDL cholesterol level in C57/BL6 mouse at 30 mg/kg, sc by FPLC; type: functional, organism-based; set-up: dose 30 mg/kg; conditions: C57Bl/6; method in brief: as §3
Mus musculus [15] = test: Increase in VLDL cholesterol level in C57/BL6 mouse at 100 mg/kg, sc by FPLC; type: functional, organism-based; set-up: dose 100 mg/kg; conditions: C57Bl/6; method in brief: as §3
Mus musculus [16] = test: Increase in VLDL triglyceride level in C57/BL6 mouse at 30 mg/kg, sc by FPLC; type: functional, organism-based; set-up: dose 30 mg/kg; conditions: C57Bl/6; method in brief: as §3
Mus musculus [17] = test: Increase in VLDL triglyceride level in C57/BL6 mouse at 100 mg/kg, sc by FPLC; type: functional, organism-based; set-up: dose 100 mg/kg; conditions: C57Bl/6; method in brief: as §3
Mus musculus [18] = test: Effect on TG content in HDL in C57/BL6 mouse at 30 mg/kg, sc after 24 hrs by FPLC; type: functional, organism-based; set-up: dose 30 mg/kg; conditions: C57Bl/6; method in brief: as §3
Mus musculus [19] = test: Effect on TG content of HDL in C57/BL6 mouse at 100 mg/kg, sc after 24 hrs by FPLC; type: functional, organism-based; set-up: dose 100 mg/kg; conditions: C57Bl/6; method in brief: as §3
Mus musculus [20] = test: Decrease in HDL cholesterol level in C57/BL6 mouse at 30 mg/kg, sc after 24 hrs by FPLC; type: functional, organism-based; set-up: dose 30 mg/kg; conditions: C57Bl/6; method in brief: as §3
Mus musculus [21] = test: Decrease in HDL cholesterol level in C57/BL6 mouse at 100 mg/kg, sc after 24 hrs by FPLC; type: functional, organism-based; set-up: dose 100 mg/kg; conditions: C57Bl/6; method in brief: as §3
[22] = molecular target: Phospholipid-transporting ATPase ABCA1 (Mus musculus, UniProt P41233); test: Induction of ABCA1-mediated [3H]cholesterol efflux in mouse RAW 264.7 macrophages after 24 hrs
Phospholipid-transporting ATPase ABCA1, sequence (P41233 whole entry): as above

Mus musculus [23] = test: Effect on triglyceride level in C57/BL6 mouse at 60 mg/kg, sc; type: functional, organism-based; set-up: dose 60 mg/kg; conditions: C57Bl/6, TDE = time-dependent effect; method in brief: as §1

pIC50 [5]: 4.00
Compound: C=CCCCCC[C@H](NC(=O)[C@H](CCC(=O)O)NC(=O)[C@H](CC(N)=O)NC(=O)[C@H](CC(C)C)NC(=O)[C@H](CCCCN)NC(=O)[C@H](CCC(=O)O)NC(=O)[C@H](CCCNC(=N)N)NC(=O)[C@@H](CCCCC=C)NC(=O)[C@H](CCC(=O)O)NC(=O)[C@H](CC(=O)O)NC(=O)[C@H](CC(C)C)NC(=O)[C@@H](NC(=O)[C@@H]1CCCN1C(C)=O)C(C)C)C(=O)N[C@@H](CC(C)C)C(=O)N[C@@H](CCC(=O)O)C(=O)N[C@@H](C)C(=O)N[C@@H](CC(C)C)C(=O)N[C@@H](CCCCN)C(=O)N[C@@H](CCC(N)=O)C(=O)N[C@@H](CCCCN)C(=O)N[C@@H](CC(C)C)C(=O)N[C@@H](CCCCN)C(N)=O (Ac-PVLDE[dNle(6-vinyl)]REKLNE[Ala(5-hexenyl)]LEALKQKLK-NH2)
Activity (Plasma [1]): Dose-dependent effect
Activity (Mus musculus [2]): inactive
Activity (Mus musculus [3]): inactive
Activity (Mus musculus [4]): inactive

Activity [10]: tde
concentration at 3 h [11]: 124 µM
pIC50 [5]: 4.22
pEC50 [22]: 6.40
Compound: C=CCCCCC[C@H](NC(=O)[C@H](CCC(=O)O)NC(=O)[C@H](CC(N)=O)NC(=O)[C@H](CC(C)C)NC(=O)[C@H](CCCCN)NC(=O)[C@H](CCC(=O)O)NC(=O)[C@H](CCCNC(=N)N)NC(=O)[C@H](CCCCCC=C)NC(=O)[C@H](CCC(=O)O)NC(=O)[C@H](CC(=O)O)NC(=O)[C@H](CC(C)C)NC(=O)[C@@H](NC(=O)[C@@H]1CCCN1C(C)=O)C(C)C)C(=O)N[C@@H](CC(C)C)C(=O)N[C@@H](CCC(=O)O)C(=O)N[C@@H](C)C(=O)N[C@@H](CC(C)C)C(=O)N[C@@H](CCCCN)C(=O)N[C@@H](CCC(N)=O)C(=O)N[C@@H](CCCCN)C(=O)N[C@@H](CC(C)C)C(=O)N[C@@H](CCCCN)C(N)=O (Ac-PVLDE[Ala(5-hexenyl)]REKLNE[Ala(5-hexenyl)]LEALKQKLK-NH2)
Activity (Plasma [1]): Dose-dependent effect
Activity (Mus musculus [6]): Active
Activity (Plasma [7]): Active
Activity (Plasma [8]): Dose-dependent effect
Activity (Mus musculus [9]): tde
Activity (Mus musculus [2]): inactive
Activity (Mus musculus [3]): inactive
Activity (Mus musculus [4]): inactive
Activity (Mus musculus [12]): inactive
Activity (Mus musculus [13]): Active
Activity (Mus musculus [14]): Active
Activity (Mus musculus [15]): Active
Activity (Mus musculus [16]): Active
Activity (Mus musculus [17]): Active
Activity (Mus musculus [18]): inactive
Activity (Mus musculus [19]): inactive
Activity (Mus musculus [20]): Active
Activity (Mus musculus [21]): Active

pIC50 [5]: 3.32
Compound: Ac-PVLDEFREKLNEELEALKQKLK-NH2
Activity (Plasma [1]): inactive
Activity (Mus musculus [23]): tde
